# From PubChem BioAssay AID624466 (The Scripps Research Institute Molecular Screening Center, 2012)
# About 5,400 (1.5%) of roughly 360,000 compounds were called active.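 How the source made its calls: active means inhibition above a per-plate cutoff, the mean inhibition of test compounds on that plate plus 3 SD (cut at about 49% in these data); inactive means the rest.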 This excerpt belongs to a sample that is enriched for actives.
# Molecular target: Trace amine-associated receptor 1 (Homo sapiens) (UniProt Q96RJ0)
# Sequence (Q96RJ0 whole entry, looked up): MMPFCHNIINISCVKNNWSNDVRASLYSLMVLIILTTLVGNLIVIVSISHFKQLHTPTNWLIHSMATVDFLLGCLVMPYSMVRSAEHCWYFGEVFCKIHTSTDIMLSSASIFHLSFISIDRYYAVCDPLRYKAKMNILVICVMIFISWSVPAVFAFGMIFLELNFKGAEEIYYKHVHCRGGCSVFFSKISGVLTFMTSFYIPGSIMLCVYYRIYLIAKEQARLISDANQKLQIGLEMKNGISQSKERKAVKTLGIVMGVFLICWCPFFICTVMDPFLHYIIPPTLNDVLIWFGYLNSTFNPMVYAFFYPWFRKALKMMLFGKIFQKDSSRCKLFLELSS
# Assay: human TAAR1 antagonists, primary screen, Fluo-8 calcium fluorescence, CHO RD-HGA16 cells (AID 624466);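 further: 0% = DMSO plus EC80 beta-PEA response and 100% = DMSO alone without agonist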
# Conditions: CHO RD-HGA16 TAAR1, Fluo-8 calcium fluorescence, antagonist; at 3 µM; hits give high values
# Procedure, shortened: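 System: CHO RD-HGA16 cells bearing hTAAR1. Reagent: EC80 β-phenethylamine stimulus. Schedule: seeding 17-24 h prior, 75-min 37 °C, 30-min RT dye loading. Signal: Fluo-8 intracellular calcium dye fluorescence, real-time kinetic reads. Read-out: % inhibition from peak post-agonist over basal fluorescence ratio. Benchmarks: vehicle wells and EC80 agonist wells. Replicates: n of 1.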
row,SMILES,inhibition
1,CCCCn1nc(C(=O)Nc2ccc(S(=O)(=O)Nc3ncccn3)cc2)c2ccccc2c1=O,-40.3% (inactive)
2,O=C(CCCCCn1c(=S)[nH]c2cc3c(cc2c1=O)OCO3)N1CCN(c2ccc(F)cc2)CC1,11.1% (inactive)
3,COc1ccc(CCNC(=O)C(=O)NCC2OCCN2S(=O)(=O)c2ccc(OC)c(C)c2)cc1 (stereo not given),53.6% (active)
4,Cc1ccccc1CN1CCC(C(=O)Nc2ccc(Oc3cccnc3)cc2)CC1,-4.26% (inactive)
5,O=C(COC(=O)Cc1c[nH]c2ccccc12)NCCc1ccccc1,-12.2% (inactive)
6,CC(=O)Nc1ccccc1OC(C)C(=O)N1CCC(C)CC1 (stereo not given),-3.93% (inactive)
7,CCCNC(=O)C[C@@H]1CC[C@@H]2[C@H](COC[C@H](O)CN2C(=O)c2cc(Cl)cc(Cl)c2)O1,-27.3% (inactive)
8,O=C(Nc1ccccc1)N1CCN(C2c3ccccc3-c3ccccc32)CC1,3.75% (inactive)
9,O=C(NCCC1=CCCCC1)c1ccc(-n2cncn2)cc1,-0.95% (inactive)
10,Cc1ccccc1S(=O)(=O)N1[C@@H](c2cccc(Cl)c2)C(C(=O)O)=CC[C@H]1c1ccc(Cl)cc1,50.1% (active)
11,CCOC(=O)C1C(c2ccc(O)cc2)NC(=O)NC1(O)C(F)(F)F (stereo not given),-14.2% (inactive)
12,CCOc1ccc(-n2cnc3c(=O)[nH]c(N)nc32)cc1,0.45% (inactive)
13,COc1cccc(-c2cnc3c(NC(C)=O)cc(-c4cccc(NC(C)=O)c4)cn23)c1,33.8% (inactive)
14,Cc1c(NS(=O)(=O)c2cccc(C(=O)Nc3ccc(SC(F)F)cc3)c2)c(=O)n(-c2ccccc2)n1C,51.8% (active)
15,COc1ccc(C(=O)CCC(=O)Nc2cccnc2)c(OC)c1,-6.73% (inactive)
16,CCOc1ccc(C(=O)Nc2ccc(CN3CCOCC3)cc2)cc1Cl,3.95% (inactive)
17,CCOc1cc(/C=N/NC(=O)c2c(C)nc3ccc(Cl)cn23)ccc1O,-3.33% (inactive)
18,COC(=O)Nc1ccc(S(=O)(=O)Nc2cc(OC)nc(OC)n2)cc1,-1.45% (inactive)
19,COC(=O)[C@]12C[C@H](CC(=O)N3CCN(C(=O)C4CC4)CC3)C(=O)N(Cc3ccc4c(c3)OCO4)C1=C[C@H](C(C)(C)C)O[C@@H]2C,1.35% (inactive)
20,COc1cccc(N2CCN(C(=O)C3CCCN(S(=O)(=O)c4cnc[nH]4)C3)CC2)c1 (stereo not given),-6.44% (inactive)
21,COc1ccc(NS(=O)(=O)c2ccc(C(=O)Nc3c(C)n(C)n(-c4ccccc4)c3=O)cc2)cc1,-27.9% (inactive)
22,CC(Oc1ccc2ccccc2c1)C(=O)NNC(=S)NC(=O)c1ccco1 (stereo not given),61.9% (active)
23,COc1ccc(CNC(=O)COc2cccnc2[N+](=O)[O-])cc1,-4.68% (inactive)
24,COc1ccc(-c2ccc(CN3C(CC(C)C)C(=O)N(Cc4cn(CC5CCCCC5)nn4)CCS3(=O)=O)cc2)cn1 (stereo not given),-9.27% (inactive)
25,CN(C(=O)CN1C(=O)NC(C)(CCc2ccccc2)C1=O)c1ccccc1 (stereo not given),9.09% (inactive)
26,S=C(Nc1ccc(Br)cc1Cl)NC1CCN(Cc2ccccc2)CC1,0.09% (inactive)
27,Cc1cc(OCCCN2CCN(Cc3ccccc3)CC2)ccc1[N+](=O)[O-],-20.9% (inactive)
28,CCCCCCCCNS(=O)(=O)CCNC1CCCCC1,-6.98% (inactive)

row,SMILES,inhibition
1,Cc1cc(SCC(=O)c2ccccc2)nc(SCC(=O)c2ccccc2)n1,51.6% (active)
2,COc1ccc(-c2cc(C(=O)N(C)Cc3ccc(OC)c(OC)c3OC)c3ccccc3n2)cc1OC,78.5% (active)
3,COC1(C2=NCCN2)COc2ccccc2O1 (stereo not given),-15.3% (inactive)
4,CC(C)N1C(=O)c2ccccc2NC(=O)C1C(=O)NCc1cccs1 (stereo not given),-8.37% (inactive)
5,CCOC(=O)C1C(c2ccc(OC)c(OC)c2)c2c([nH][nH]c2=O)CC1(C)O (stereo not given),56.8% (active)
6,O=C(NCCCn1ccnc1)c1cc2c(s1)CCCC2,-26.6% (inactive)
7,COc1ccc(-c2cc3nc(C)c(CCC(=O)NC(C)CCc4ccco4)c(C)n3n2)c(OC)c1 (stereo not given),8.4% (inactive)
8,O=C(NCCc1ccc(F)cc1)c1ccc(S(=O)(=O)N2CCCCC2)cc1,-0.8% (inactive)
9,COc1cc(SC#N)ccc1N=Cc1c(C)[nH]n(-c2ccc(C)cc2)c1=O,87.5% (active)
10,O=C(NCc1ccccc1)[C@@H]1CCCN1C(=O)[C@@H](NS(=O)(=O)c1ccc(F)cc1F)C1CCCCC1,7.07% (inactive)
11,Cc1ccc(S(=O)(=O)N2[C@@H](Cc3ccccc3)CO[C@H]2CC(=O)OCc2ccccc2)cc1,22.8% (inactive)
12,CCc1c(-c2ccccc2OC)ncn1CCc1ccccc1OC,14.3% (inactive)
13,O=C(C1=C[C@H](c2coc3ccccc3c2=O)C[C@H](OCc2ccc(CO)cc2)O1)N1CCOCC1,17.7% (inactive)
14,Nc1nc2c(ncn2[C@@H]2O[C@H](C(=O)N[C@@H](Cc3ccccc3)C(=O)NCc3ccccc3)[C@@H](O)[C@H]2O)c(=O)[nH]1,-6.97% (inactive)
15,O=C(CSc1nnc(COc2ccc(Cl)cc2)n1Cc1ccco1)N1CCNC1=O,11.4% (inactive)
16,CCCn1nc(C(=O)Nc2ccc3nc(C)sc3c2)c2ccccc2c1=O,-20.5% (inactive)
17,CN(CCc1ccccn1)C1CCCN(S(=O)(=O)c2ccccc2Cl)C1 (stereo not given),-19.7% (inactive)
18,O=C(CN1CCN(c2ccc(O)cc2)CC1)NC1CCCc2ccccc21 (stereo not given),-0.58% (inactive)
19,Cc1cccc(C)c1NC(=O)C(c1ccc(C(F)(F)F)cc1)n1c(=O)c(-c2ccco2)nc2ccccc21 (stereo not given),-9.78% (inactive)
20,O=C1NC[C@H](Cc2ccc(O)cc2)N(C[C@@H]2CCCN2C[C@H](Cc2ccccc2)N2C[C@H](Cc3ccccc3)N(CC3CCCCC3)C(=O)C2=O)C1=O,-20.1% (inactive)
21,O=C(O)c1ccc(NC(=O)c2cn(-c3ccccc3)nc2-c2ccc(Cl)cc2)cc1,73.7% (active)
22,COc1ccc(NC(=O)CN(C)C(=O)c2ccc(COc3ccccc3)o2)cc1,-57.5% (inactive)
23,COc1cc(C(=O)OC(C)C(=O)NCC2CCCCC2)cc(NC(=O)c2ccco2)c1OC (stereo not given),-4.96% (inactive)
24,O=C1NC[C@H](CCCCN2C[C@H](Cc3ccccc3)N(Cc3ccccc3)C(=O)C2=O)N(CCc2ccc(O)cc2)C1=O,-9.2% (inactive)
25,CCOc1ccc(Cn2nnc(C(=O)NCc3ccccc3)c2N)cc1,55.6% (active)
26,NC(=O)c1nsc(C(=O)N(CC(=O)NCc2ccc(F)cc2)Cc2ccco2)c1N,10.2% (inactive)
27,Cc1ccc(C)c(OCCC(=O)OCC(=O)NC(=O)NCc2ccccc2)c1,-20.1% (inactive)
